Series [1] concerns Mus musculus. The experiment in a line: Immunostimulatory activity in BALB/c mouse assessed as induction of peripheral blood granulocyte phagocytosis at 100 ug, ip after 24 hrs. The class given is functional, organism-based. The procedure, abridged: (§1)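 Female BALB/c mice (6–8 weeks) were injected ip with oligosaccharide 24 h before the test. Heparinised (5 IU/mL) orbital plexus blood was incubated with synthetic HEMA microspheres. Two smears from two parallel samples were stained with Accustain. Monocytes and granulocytes holding three or more particles were scored positive. Mean ± SD; P <0.05.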

The test system of series [2] is Mus musculus. Nature of the series: Immunostimulatory activity in BALB/c mouse assessed as influx of macrophages into peritoneal cavity at 100 ug, ip after 24 hrs. The class given is functional, organism-based. The procedure, abridged:
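Female BALB/c mice (6–8 weeks) got one ip injection of sample. Peritoneal cavity cells were collected and percentages of macrophages, lymphocytes and mast cells scored. Values are the mean of three independent experiments ± SD.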

In series [3] the test system is Mus musculus. The experiment in a line: Immunostimulatory activity in BALB/c mouse assessed as induction of peritoneal macrophage phagocytosis at 100 ug, ip after 24 hrs. The class given is functional, organism-based. The method, boiled down: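 Oligosaccharide was given ip to female BALB/c mice (6–8 weeks) 24 h before harvest. Peritoneal macrophages were isolated, diluted to 1×10⁷ in RPMI-1640 with 5% fetal calf serum, and incubated with HEMA microspheres. Smears were stained with Accustain, and phagocytosis was scored with differential counts; cells with three or more particles counted positive.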

The test system of series [4] is Mus musculus. Nature of the series: Immunostimulatory activity in BALB/c mouse assessed as induction of peripheral blood monocyte phagocytosis at 100 ug, ip after 24 hrs. The class given is functional, organism-based. The method, boiled down: as §1
The subject of series [5] is Mus musculus. Nature of the series: Immunostimulatory activity in BALB/c mouse assessed as increase in granulocyte count in peripheral blood at 100 ug, ip after 24 hrs. The class given is functional, organism-based.
For series [6], the system named is Mus musculus. The experiment in a line: Immunostimulatory activity in BALB/c mouse assessed as decrease in lymphocyte count in peripheral blood at 100 ug, ip after 24 hrs. The class given is functional, organism-based.
The next series relates to PC-3. The experiment in a line: Cytotoxicity against human PC3 cells assessed as effect on cell growth at 0.1 to 25 uM after 24 to 48 hrs by Hoechst 3342 staining-based imaging analysis. Particulars: pc-3, 25 µM. The method, boiled down:
(§2)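 Human tumour lines (liver, colon, prostate, breast, lung) and resting normal diploid skin fibroblasts were grown per supplier guidance. 4×10³ cells/well attached for 24 h, then were exposed to increasing compound concentrations for 1 and 2 days. Cells were fixed in 4% paraformaldehyde, nuclei stained with Hoechst 3342, and counted by automated imaging from four pictures per well.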

The species entered for series [7] is Mus musculus. The experiment in a line: Immunostimulatory activity in BALB/c mouse splenocytes assessed as induction of IL2 production at 100 ug after 72 hrs. The class given is functional, organism-based. Conditions: Splenocyte. The procedure, abridged: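 Spleen cells came from female BALB/c mice (6–8 weeks) injected ip with oligosaccharide; controls were PBS-injected mice. Cells were plated at 2×10⁶/mL in RPMI-1640 with 5% FCS, with Concanavalin A added to positive-control wells. After 72 h at 37 °C and 5% CO₂, supernatant IL-2 was measured with a Quantikine mouse IL-2 kit. Mean of three independent experiments ± SD.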

The nature of series [8]: Cytotoxicity against human HuH7 cells assessed as effect on cell growth at 0.1 to 25 uM after 24 to 48 hrs by Hoechst 3342 staining-based imaging analysis. Particulars: huh-7, 25 µM. The procedure, abridged: as §2
A further series deals with HCT-116. The experiment in a line: Cytotoxicity against human HCT116 cells assessed as effect on cell growth at 0.1 to 25 uM after 24 to 48 hrs by Hoechst 3342 staining-based imaging analysis. Conditions: hct-116, 25 µM. The procedure, abridged:
as §2

Series [9] can be described thus: Cytotoxicity against human NCI/ADR cells assessed as effect on cell growth at 0.1 to 25 uM after 24 to 48 hrs by Hoechst 3342 staining-based imaging analysis. The procedure, abridged: as §2
Series [10] is described as follows: Cytotoxicity against human skin fibroblast assessed as effect on cell growth at 0.1 to 25 uM after 24 to 48 hrs by Hoechst 3342 staining-based imaging analysis. The procedure, abridged:
as §2

Another series deals with Caco-2. The experiment in a line: Cytotoxicity against human Caco-2 cells assessed as effect on cell growth at 0.1 to 25 uM after 24 to 48 hrs by Hoechst 3342 staining-based imaging analysis. Conditions: caco-2, 25 µM. The method, boiled down:
as §2

Four compounds from ChEMBL document CHEMBL1157669, “New oligo-beta-(1,3)-glucan derivatives as immunostimulating agents” (Bioorg Med Chem, 2010) can be followed below.

SMILES strings stand for the structures. Calls of active or inactive are those of the source. The rule behind the calls is not given here.

For the compound `OC[C@H]1O[C@@H](O[C@@H]2[C@@H](O)[C@H](O[C@@H]3[C@@H](O)[C@H](O[C@@H]4[C@@H](O)[C@H](O[C@@H]5[C@@H](O)[C@H](O[C@@H]6[C@@H](O)[C@H](O[C@@H]7[C@@H](O)[C@H](O)O[C@H](CO)[C@H]7O)O[C@H](CO)[C@H]6O)O[C@H](CO)[C@H]5O)O[C@H](CO)[C@H]4O)O[C@H](CO)[C@H]3O)O[C@H](CO)[C@H]2O)[C@H](O)[C@@H](O)[C@@H]1O`, the outcome in the series on Mus musculus [1], in the series on Mus musculus [2], with Mus musculus [3], in the series with Mus musculus [4], in the series with Mus musculus [5] and in the series with Mus musculus [6] was Active.
Take `OC[C@H]1O[C@@H](O[C@@H]2[C@@H](O)[C@H](O[C@@H]3[C@@H](O)[C@H](O[C@@H]4[C@@H](O)[C@H](O[C@@H]5[C@@H](O)[C@H](O)O[C@H](CO)[C@H]5O)O[C@H](CO)[C@H]4O)O[C@H](CO)[C@H]3O)O[C@H](CO)[C@H]2O)[C@H](O)[C@@H](O)[C@@H]1O`: the outcome in the series with Mus musculus [1], with Mus musculus [2], in the series with Mus musculus [3], in the series on Mus musculus [4], in the series on Mus musculus [5] and in the series on Mus musculus [6] was Active.
For `OC[C@H]1O[C@@H](O[C@@H]2[C@@H](O)[C@H](O[C@@H]3[C@@H](O)[C@H](O[C@@H]4[C@@H](O)[C@H](O[C@H]5[C@H](O)[C@@H](CO)OC(O)[C@H]5O)O[C@H](CO)[C@H]4O)O[C@H](CO)[C@H]3O)O[C@H](CO)[C@H]2O)[C@H](O)[C@@H](O)[C@@H]1O` (some centres not stated), the outcome in the series with Mus musculus [1], in the series with Mus musculus [2], in the series on Mus musculus [3], in the series listed under Mus musculus [7], in the series on Mus musculus [4] and in the series on Mus musculus [5] was Active. The outcome with Mus musculus [6] was Active. The Activity entry (with PC-3; in [8]; in the series on HCT-116; in [9]; in [10]; in the series with Caco-2) was “Non-toxic” throughout.
Turning to `OC[C@H]1O[C@@H](O[C@@H]2[C@@H](O)[C@H](O[C@@H]3[C@@H](O)[C@H](O[C@@H]4[C@@H](O)[C@H](O[C@@H]5[C@@H](O)[C@H](O[C@H]6[C@H](O)[C@@H](CO)OC(O)[C@H]6O)O[C@H](CO)[C@H]5O)O[C@H](CO)[C@H]4O)O[C@H](CO)[C@H]3O)O[C@H](CO)[C@H]2O)[C@H](O)[C@@H](O)[C@@H]1O` (some centres not stated), the result with Mus musculus [1], with Mus musculus [2], in the series on Mus musculus [3], in the series with Mus musculus [4], in the series with Mus musculus [5] and with Mus musculus [6] was Active. The Activity result (in the series on PC-3; in series [8]; in the series with HCT-116; in series [9]; in series [10]; with Caco-2) was “Non-toxic” throughout.
